Ecoli rRNA inh – inhibitors of bacterial rRNA selective over humanized ribosomes; E. coli WT GFP vs humanized-ribosome RFP mutants, fluorescence, 24 h; active compounds read low; DMSO median 0, no signal -100; GFP signal change (wild-type ribosome), % (concentration not given with the values); 350,000 compounds, 1.6% hits; AID 720706;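 active = significant combined selectivity score with lowered wild-type GFP, culture density cut under 30%, mutant RFP and density less affected; inactive = any of these conditions unmet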
SUMO Mot1 rescue – inhibitors of SUMOylation pathway: yeast Mot1-301 growth rescue | 320,000 compounds, 1% hits | growth rescue, % at 18.8 µM | S. cerevisiae Mot1-301 growth rescue, ATP luminescence, 38.5C; percent above DMSO median, 100 means doubled;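 active = every valid replicate shows activation above 250% relative to neutral control wells; inactive = the rest, any valid replicate at or below 250%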;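 note: OY570 slx delta 5 strain wells were the positive control but not used for scaling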
Cneo AK release – Cryptococcus neoformans lysis via adenylate kinase release | C. neoformans lysis, adenylate kinase release luminescence, 4 h; normalised: neutral wells 0, clomiphene wells 100 | lysis activity, % at 15 µM | 360,000 compounds, 0.2% hits;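 active = mean lysis activity across replicates of at least 80%, whatever share of replicates individually reach that level; inactive = mean lysis activity below 80%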
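Schedule: static 4 h at 37 °C with compound, 1 h detection; system: C. neoformans cells; benchmarks: Clomiphene as positive control; buffer or medium: fresh YPD medium; measure: luminescence rise reflecting yeast cell lysis; measured by: luminescent adenylate kinase detection reagent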
Yeast superoxide – caloric restriction mimetics inhibiting age-related superoxide in yeast; superoxide response (% of plate mean), % at 10 µM; S. cerevisiae aged cells, superoxide DHE fluorescence; active compounds read low; 330,000 compounds, 0.18% hits; AID 2690;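 active = superoxide response under a set limit, about three screen SD below normal, cut at about 65% in these data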;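 note: yeast aged for seven days with compound at 30 °C before DHE staining; 100% = average MFI of all compound-treated wells on the plate with controls excluded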
PglD DTNB – blocks C. jejuni PglD acetyltransferase activity; purified PglD enzyme, DTNB colorimetric CoA detection; inhibition, % at 12.5 µM; 360,000 compounds, 0.098% hits; in the data active = inhibition above about 16%, passing the limit was not always enough
Numbers without * were called inactive; i = inactive; / = not tested or not shown; ! = a repeat was not active. This is a sample that favours compounds with a hit; in the whole collection about 2.2% have one here.

SMILES | Ecoli rRNA inh | SUMO Mot1 rescue | Cneo AK release | Yeast superoxide | PglD DTNB
CS(=O)(=O)N1C[C@H](O)COC[C@@H]2O[C@@H](CC(=O)NCc3ccc(-c4ccccc4)cc3)CC[C@H]21 | -1 | / | -2 | / | 2
O=C(CSc1nnc(C2CC2)n1C1CC1)c1ccc(Br)s1 | -28* | -15 | -1 | 112 | 3
C[C@@H]1CN([C@H](C)CO)S(=O)(=O)c2ccc(C#CC3CC3)cc2O[C@@H]1CN(C)C(=O)c1cnccn1 | -2 | / | -1 | / | -1
COc1ccc(NC(=O)O/N=C/c2ccccc2Cl)cc1 | -13* | 224 | / | 102 | /
O=C(C[C@@H]1CC[C@H]2[C@@H](COC[C@H](O)CN2C(=O)c2ccccn2)O1)NC1CCC1 | 4 | / | -1 | / | 3
COc1ccc(S(=O)(=O)Nc2ccc3c(c2)C(=O)N([C@H](C)CO)C[C@H](C)[C@H](CN(C)Cc2ccncc2)OCCCC[C@@H](C)O3)cc1 | -4 | / | 0 | / | -2
COCC#Cc1cnc2c(c1)C(=O)N([C@@H](C)CO)C[C@@H](C)[C@H](CN(C)C(=O)c1ccc(F)cc1)O2 | 5 | / | 0 | / | -4
O=C(Nc1cccc(O)c1)c1cc(-c2ccccc2Cl)on1 | -25* | -10 | -10 | 104 | 1
O=S(=O)(c1ccc(S(=O)(=O)N2CCN(C/C=C/c3ccccc3)CC2)cc1)N1CCCC1 | / | 295* | 4 | 106 | -7
O=C(NNC(=O)c1ccncc1)Nc1cccc([N+](=O)[O-])c1 | 25 | 430* | / | 92 | /
OC1CCN(c2c3c(nc4cc(-c5cccc(F)c5)nn24)CCCC3)CC1 | -19* | -6 | -1 | 124 | 4
COc1cc(/C=N/N(CCO)C2=NS(=O)(=O)c3ccccc32)cc(OC)c1OC | -3 | 1 | -1 | 87 | 1
Cc1cc(C(=O)COc2ccccc2C(N)=O)c(C)n1C | 20 | -15 | / | 116 | /
O=C(CSc1nc(C2CCCCC2)nc2ccccc12)N1CCCC1 | -18* | 4 | / | 80 | /
CC(=O)N(C)C[C@H]1Oc2ccc(N(C)C)cc2C(=O)N(C)C[C@H]1C | 0 | / | / | / | /
CNC(=O)C[C@H]1CC[C@H]2[C@H](COc3ccc(NC(=O)Nc4ccccc4)cc3C(=O)N2C)O1 | 2 | / | 94* | / | 3
COc1cc(/C=N/O)cc(Br)c1OC | / | -4 | -1 | 96 | -10
N=c1c2c(n(Cc3ccc(Cl)cc3)c3c1CCC3)CCC2 | -53* | -10 | 1 | 91 | 6
O=C(NCCN1CCCCC1)[C@@H]1N[C@@H]2c3ccc(-c4ccncc4)c(=O)n3C[C@@H]2[C@H]1CO | 2 | / | 103* | / | 2
O=C(NC1CCCCC1)[C@@H]1[C@@H](CO)[C@@H]2Cn3c(cccc3=O)[C@@H]2N1CC1CCOCC1 | 0 | / | 1 | / | -3
CO[C@@H]1CN(C)C(=O)c2cc(NC(=O)Nc3ccc(Cl)cc3)ccc2OC[C@H](C)N(C)C[C@H]1C | -5 | / | / | / | /
O=C(CNC(=O)c1cccs1)OCc1ccc(Br)cc1 | -26* | 3 | -2 | 86 | 0
COc1ccccc1CNC(=O)CSc1ccc(-c2ccccn2)nn1 | 1 | 343* | / | 107 | /
C[C@@H]1CN([C@@H](C)CO)C(=O)Cc2cc(NS(=O)(=O)c3cccs3)ccc2O[C@H]1CN(C)C | 3 | / | -1 | / | -3
CC(NCc1ccccc1Cl)C(=O)Nc1ccc(C#N)cc1 (stereo not given) | -29* | 0 | / | 91 | /
SMILES | Ecoli rRNA inh | SUMO Mot1 rescue | Cneo AK release | Yeast superoxide | PglD DTNB
COC(=O)C[C@H]1CC[C@H]2[C@@H](COc3ccc(NC(=O)CN(C)C)cc3C(=O)N2C)O1 | 6 | / | / | / | /
NS(=O)(=O)c1ccc(Nc2nc(-c3cccc([N+](=O)[O-])c3)cs2)cc1 | -27* | 4 | 0 | 92 | 5
COc1ccc(N2CCN(C(=O)c3ccc(Br)cc3)CC2)c([N+](=O)[O-])c1 | -24* | 100 | / | 113 | /
CNC[C@H]1Oc2ccc(NC(=O)CCC(F)(F)F)cc2C(=O)N([C@@H](C)CO)C[C@@H]1C | 3 | / | 0 | / | -1
O=C(O)/C=C/C(=O)Nc1ccc(C(=O)c2ccccc2)cc1 | 15 | 294 | / | 98 | /
COc1cc2c(cc1NC(=O)c1ccncc1)oc1ccccc12 | / | 290 | / | 102 | /
Cc1noc(C)c1NC(=O)Nc1ccc2c(c1)C(=O)N([C@@H](C)CO)C[C@H](C)[C@H](CN(C)S(=O)(=O)c1ccccc1)O2 | 0 | / | / | / | /
COc1ccc(CN(C)C[C@@H]2OCCCC[C@H](C)Oc3ccc(NC(=O)Cc4ccccc4)cc3C(=O)N([C@H](C)CO)C[C@H]2C)cc1 | 0 | / | 0 | / | 0
C/C(=N\NC(=O)CSc1nc2ccccc2s1)c1cccnc1 | -21* | 10 | / | i | /
C=CCOc1ccc(/C=C2\SC(=S)N(C(C(=O)O)c3ccccc3)C2=O)cc1 (stereo not given) | -42* | / | / | / | /
Cc1ccc(NS(=O)(=O)c2ccc3c(c2)n(C)c(=O)n3C)c(C)c1 | 5 | 355* | 4 | 102 | -2
O=C(OCc1c(-c2ccccc2)ncc2ccccc12)c1ccc(Br)cc1 | 6 | -9 | 2 | 88 | 3
COc1cccc(NC(=O)c2ccc(-c3ccccc3[N+](=O)[O-])o2)c1 | -43 | 1 | / | 96 | /
Cc1ccccc1NC(=O)Nc1cc(-c2ccccc2)nn1C | -3 | -32 | / | 95 | /
Cc1ccc(OCC(=O)O)c(-n2nc3ccccc3n2)c1 | / | 340* | -1 | 107 | -2
C/C=C\C(=O)Nc1cccc(C2=NOC3(C2)C[C@@H](C(N)=O)N(C(=O)c2ccccc2)C3)c1 (stereo not given in full) | 3 | 1 | 6 | 99 | 0
Cn1c(=O)c2c(-c3ccccc3)n(Cc3cccnc3)cc2n(C)c1=O | / | 290* | 4 | 98 | 0
CC(C)C[C@H](NC(=O)c1[nH]cnc1C(=O)Nc1ccc(CNC(=O)OC(C)(C)C)cc1)C(=O)OCc1ccccc1 | 4 | 325* | 9 | 92 | 3
Cc1nc(Nc2ccc(S(N)(=O)=O)cc2)sc1C(=O)Nc1ccccc1 | -35* | -13 | / | 93 | /
O=C(C[C@H]1CC[C@@H]2[C@H](COC[C@@H](O)CN2Cc2ccc(Cl)cc2)O1)NCc1ccccc1Cl | -25 | / | -2 | / | 1

Assay outcomes deposited in PubChem BioAssay by several laboratories.
